The record followed here is ChEMBL document CHEMBL1132383, “Cardioselective antiischemic ATP-sensitive potassium channel (K(ATP)) openers. 6. Effect of modifications at C6 of benzopyranyl cyanoguanidines” (J Med Chem, 1999).

The structures appear in SMILES notation.

The term EC25 denotes the point of the concentration-response curve where the effect stands at 25%. Low values mean greater potency, high ones weaker potency. The IC50 is the point on the concentration scale where inhibition reaches its midpoint.

The species entered for one test is Rattus norvegicus. The test can be described thus: Antiischemic potency by measurement of increase in time to contracture in globally ischemic isolated perfused rat hearts. Format: functional. An outline of the steps: (§1)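 Isolated rat hearts, perfused and then subjected to global ischemia. Activity is read as the lengthening of time to onset of ischemic contracture. Compounds were first tested at 10 μM. EC25 for increasing time to contracture was then determined.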
The molecule `CC1(C)Oc2ccc(C#N)cc2[C@H](N(Cc2ncc[nH]2)c2ccc(Cl)cc2)[C@H]1O` [BMS-191095] showed an EC25 of 1.4 µM.

With `CC1(C)Oc2ccc(S(=O)(=O)c3ccccc3)cc2[C@@H](/N=C(\NC#N)Nc2ccc(Cl)cc2)[C@@H]1O`, the 25% effect concentration (EC25) worked out at 0.8 µM.

In the case of `CC(C)CN(C)S(=O)(=O)c1ccc2c(c1)[C@@H](/N=C(\NC#N)Nc1ccc(Cl)cc1)[C@H](O)C(C)(C)O2`, the concentration for an effect of 25% (EC25) turned out to be 0.25 µM.

`CC1(C)Oc2ccc(S(=O)(=O)Nc3ccccc3)cc2[C@@H](/N=C(\NC#N)Nc2ccc(Cl)cc2)[C@@H]1O` yielded a 25% effect concentration (EC25) of 1.9 µM.

`COP(=O)(c1ccccc1)c1ccc2c(c1)[C@@H](/N=C(\NC#N)Nc1ccc(Cl)cc1)[C@H](O)C(C)(C)O2` (some centres undefined) gave a concentration for an effect of 25% (EC25) of 2.4 µM.

`CC1(C)Oc2ccc(C#N)cc2[C@@H](N2CCCC2=O)[C@@H]1O` [CROMAKALIM]: the concentration for an effect of 25% (EC25) came to 8.9 µM.

In the case of `CC1(C)Oc2ccc(C(=O)Cc3ccccc3)cc2[C@@H](/N=C(\NC#N)Nc2ccc(Cl)cc2)[C@@H]1O`, the EC25 is 0.4 µM.

The molecule `CC1(C)Oc2ccc(S(=O)(=O)N3CCCCCC3)cc2[C@@H](/N=C(\NC#N)Nc2ccc(Cl)cc2)[C@@H]1O` displayed an EC25 of 0.6 µM.

For the molecule `CC(C)CN(CC(C)C)S(=O)(=O)c1ccc2c(c1)[C@@H](/N=C(\NC#N)Nc1ccc(Cl)cc1)[C@H](O)C(C)(C)O2`, the EC25 turned out to be 0.04 µM.

Regarding `CC1(C)Oc2ccc(S(=O)(=O)NC3CCCCC3)cc2[C@@H](/N=C(\NC#N)Nc2ccc(Cl)cc2)[C@@H]1O`, the EC25 amounted to 2.2 µM.

Molecule `CC(C)N(C(C)C)S(=O)(=O)c1ccc2c(c1)[C@@H](/N=C(\NC#N)Nc1ccc(Cl)cc1)[C@H](O)C(C)(C)O2` registered an EC25 of 0.24 µM.

Molecule `CC(C)(C)C(=O)c1ccc2c(c1)[C@@H](/N=C(\NC#N)Nc1ccc(Cl)cc1)[C@H](O)C(C)(C)O2` came in with an EC25 of 1.8 µM.

Molecule `CC1(C)Oc2ccc(S(=O)(=O)N3CCCC(Cc4ccccc4)C3)cc2[C@@H](/N=C(\NC#N)Nc2ccc(Cl)cc2)[C@@H]1O` (some centres undefined) showed an EC25 of 1.1 µM.

In turn, `CCN(CC)S(=O)(=O)c1ccc2c(c1)[C@@H](/N=C(\NC#N)Nc1ccc(Cl)cc1)[C@H](O)C(C)(C)O2` returned an EC25 of 0.3 µM.

On to `CC1(C)Oc2ccc(C(=O)c3ccccc3)cc2[C@@H](/N=C(\NC#N)Nc2ccc(Cl)cc2)[C@@H]1O`, for which the 25% effect concentration (EC25) worked out at 0.9 µM.

In turn, `C[C@@H]1CCC[C@H](C)N1S(=O)(=O)c1ccc2c(c1)[C@@H](/N=C(\NC#N)Nc1ccc(Cl)cc1)[C@H](O)C(C)(C)O2` displayed an EC25 of 0.34 µM.

With `CC1(C)Oc2ccc(Cc3ccccc3)cc2[C@@H](/N=C(\NC#N)Nc2ccc(Cl)cc2)[C@@H]1O`, the EC25 was 11.1 µM.

As to `CC1(C)Oc2ccc(S(=O)(=O)N3CCCCC3)cc2[C@@H](/N=C(\NC#N)Nc2ccc(Cl)cc2)[C@@H]1O`, the concentration for an effect of 25% (EC25) turned out to be 0.27 µM.

`CC1(C)Oc2ccc(S(=O)(=O)N3CCOCC3)cc2[C@@H](/N=C(\NC#N)Nc2ccc(Cl)cc2)[C@@H]1O`: the EC25 was 1 µM.

On to `CC1(C)Oc2ccc(S(=O)(=O)N3CCC(Cc4ccccc4)CC3)cc2[C@@H](/N=C(\NC#N)Nc2ccc(Cl)cc2)[C@@H]1O`, for which the EC25 is 0.94 µM.

The molecule `CC1(C)Oc2ccc(S(N)(=O)=O)cc2[C@@H](/N=C(\NC#N)Nc2ccc(Cl)cc2)[C@@H]1O` yielded an EC25 of over 10 µM.

With `CC1(C)Oc2ccc(C#N)cc2[C@@H](/N=C(\NC#N)Nc2ccc(Cl)cc2)[C@@H]1O`, the 25% effect concentration (EC25) came out at 2.5 µM.

Take `CC1CC(C)CN(S(=O)(=O)c2ccc3c(c2)[C@@H](/N=C(\NC#N)Nc2ccc(Cl)cc2)[C@H](O)C(C)(C)O3)C1` (some centres undefined): the concentration for an effect of 25% (EC25) came to 0.23 µM.

Consider `CC1CCN(S(=O)(=O)c2ccc3c(c2)[C@@H](/N=C(\NC#N)Nc2ccc(Cl)cc2)[C@H](O)C(C)(C)O3)CC1`, for which the EC25 worked out at 0.65 µM.

`CCN(CC(F)(F)F)S(=O)(=O)c1ccc2c(c1)[C@@H](/N=C(\NC#N)Nc1ccc(Cl)cc1)[C@H](O)C(C)(C)O2` showed an EC25 of 0.26 µM.

As for `CC1(C)Oc2ccc(C(=O)Nc3ccccc3)cc2[C@@H](/N=C(\NC#N)Nc2ccc(Cl)cc2)[C@@H]1O`, the EC25 was over 10 µM.

A further test is filed under the species Rattus norvegicus. Nature of the test: Antiischemic potency by measurement of increase in time to contracture in globally ischemic isolated perfused rat hearts at 1 uM. Type of test: functional. An outline of the steps:
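Isolated perfused rat hearts under global ischemia, compound present at 1 μM. Cardioprotection is read as the increase in time to onset of ischemic contracture.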
For `C=C(c1ccccc1)c1ccc2c(c1)[C@@H](/N=C(\NC#N)Nc1ccc(Cl)cc1)[C@H](O)C(C)(C)O2`, the Activity is given as 3%.

Another test is filed under the species Rattus norvegicus. The test can be described thus: In vitro relaxation of rat aorta precontracted with methoxamine. Format: functional. An outline of the steps:
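Rat aortic rings precontracted with methoxamine. IC50 is the concentration giving relaxation, reported as the mean of n = 4 or more.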
Molecule `CC1(C)Oc2ccc(C#N)cc2[C@H](N(Cc2ncc[nH]2)c2ccc(Cl)cc2)[C@H]1O` [BMS-191095] came in with an IC50 of over 30 µM.

Consider `CC1(C)Oc2ccc(S(=O)(=O)c3ccccc3)cc2[C@@H](/N=C(\NC#N)Nc2ccc(Cl)cc2)[C@@H]1O`, for which the concentration for half-maximal inhibition (IC50) worked out at 0.5 µM.

In the case of `CC1(C)Oc2ccc(S(=O)(=O)Nc3ccccc3)cc2[C@@H](/N=C(\NC#N)Nc2ccc(Cl)cc2)[C@@H]1O`, the concentration for half-maximal inhibition (IC50) worked out at 3.3 µM.

Consider `COP(=O)(c1ccccc1)c1ccc2c(c1)[C@@H](/N=C(\NC#N)Nc1ccc(Cl)cc1)[C@H](O)C(C)(C)O2` (some centres undefined), for which the 50% inhibitory concentration (IC50) came to 44.1 µM.

`CC1(C)Oc2ccc(C(=O)Cc3ccccc3)cc2[C@@H](/N=C(\NC#N)Nc2ccc(Cl)cc2)[C@@H]1O` returned an IC50 of 6.8 µM.

Molecule `CC(C)CN(CC(C)C)S(=O)(=O)c1ccc2c(c1)[C@@H](/N=C(\NC#N)Nc1ccc(Cl)cc1)[C@H](O)C(C)(C)O2` came in with an IC50 of 9.4 µM.

The molecule `C=C(c1ccccc1)c1ccc2c(c1)[C@@H](/N=C(\NC#N)Nc1ccc(Cl)cc1)[C@H](O)C(C)(C)O2` yielded an IC50 of 10.7 µM.

`CC1(C)Oc2ccc(S(=O)(=O)NC3CCCCC3)cc2[C@@H](/N=C(\NC#N)Nc2ccc(Cl)cc2)[C@@H]1O` registered an IC50 of 11.7 µM.

For `CC(C)(C)C(=O)c1ccc2c(c1)[C@@H](/N=C(\NC#N)Nc1ccc(Cl)cc1)[C@H](O)C(C)(C)O2`, the IC50 is 5.4 µM.

With `CCN(CC)S(=O)(=O)c1ccc2c(c1)[C@@H](/N=C(\NC#N)Nc1ccc(Cl)cc1)[C@H](O)C(C)(C)O2`, the concentration for half-maximal inhibition (IC50) stood at 1.1 µM.

As for `CC1(C)Oc2ccc(C(=O)c3ccccc3)cc2[C@@H](/N=C(\NC#N)Nc2ccc(Cl)cc2)[C@@H]1O`, the 50% inhibitory concentration (IC50) amounted to 7.1 µM.

With `C[C@@H]1CCC[C@H](C)N1S(=O)(=O)c1ccc2c(c1)[C@@H](/N=C(\NC#N)Nc1ccc(Cl)cc1)[C@H](O)C(C)(C)O2`, the IC50 came to 0.5 µM.

Consider `CC1(C)Oc2ccc(Cc3ccccc3)cc2[C@@H](/N=C(\NC#N)Nc2ccc(Cl)cc2)[C@@H]1O`, for which the half-inhibitory concentration (IC50) amounted to 10 µM.

The molecule `CC1(C)Oc2ccc(S(=O)(=O)N3CCCCC3)cc2[C@@H](/N=C(\NC#N)Nc2ccc(Cl)cc2)[C@@H]1O` returned an IC50 of 1.9 µM.

Take `CC1(C)Oc2ccc(S(=O)(=O)N3CCOCC3)cc2[C@@H](/N=C(\NC#N)Nc2ccc(Cl)cc2)[C@@H]1O`: the IC50 was 3.1 µM.

Molecule `CC1(C)Oc2ccc(S(=O)(=O)N3CCC(Cc4ccccc4)CC3)cc2[C@@H](/N=C(\NC#N)Nc2ccc(Cl)cc2)[C@@H]1O` displayed a 50% inhibitory concentration (IC50) of over 30 µM.

`CC1(C)Oc2ccc(S(N)(=O)=O)cc2[C@@H](/N=C(\NC#N)Nc2ccc(Cl)cc2)[C@@H]1O`: the IC50 was 41.3 µM.

`CC1CC(C)CN(S(=O)(=O)c2ccc3c(c2)[C@@H](/N=C(\NC#N)Nc2ccc(Cl)cc2)[C@H](O)C(C)(C)O3)C1` (some centres undefined) gave a half-inhibitory concentration (IC50) of 32.1 µM.

`CC1(C)Oc2ccc(C(=O)Nc3ccccc3)cc2[C@@H](/N=C(\NC#N)Nc2ccc(Cl)cc2)[C@@H]1O` returned an IC50 of over 100 µM.

Tested on in the next test: not listed separately
The test can be described thus: Ratio of Antiischemic potency to vasorelaxant potency. Type of test: functional. An outline of the steps: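 Selectivity is calculated as the EC25 for lengthening time to contracture in globally ischemic isolated rat hearts divided by the IC50 for relaxing methoxamine-contracted rat aorta.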
Regarding `CC1(C)Oc2ccc(C#N)cc2[C@H](N(Cc2ncc[nH]2)c2ccc(Cl)cc2)[C@H]1O` [BMS-191095], the Ratio was under 0.05.

Regarding `CC1(C)Oc2ccc(S(=O)(=O)c3ccccc3)cc2[C@@H](/N=C(\NC#N)Nc2ccc(Cl)cc2)[C@@H]1O`, the Ratio was determined as 1.6.

In the case of `CC1(C)Oc2ccc(S(=O)(=O)Nc3ccccc3)cc2[C@@H](/N=C(\NC#N)Nc2ccc(Cl)cc2)[C@@H]1O`, the Ratio worked out at 0.6.

As for `COP(=O)(c1ccccc1)c1ccc2c(c1)[C@@H](/N=C(\NC#N)Nc1ccc(Cl)cc1)[C@H](O)C(C)(C)O2` (some centres undefined), the Ratio is 0.05.

For `CC1(C)Oc2ccc(C#N)cc2[C@@H](N2CCCC2=O)[C@@H]1O` [CROMAKALIM], the Ratio came out at 278.

Regarding `CC1(C)Oc2ccc(C(=O)Cc3ccccc3)cc2[C@@H](/N=C(\NC#N)Nc2ccc(Cl)cc2)[C@@H]1O`, the Ratio amounted to 0.06.

As to `CC(C)CN(CC(C)C)S(=O)(=O)c1ccc2c(c1)[C@@H](/N=C(\NC#N)Nc1ccc(Cl)cc1)[C@H](O)C(C)(C)O2`, the Ratio is 0.004.

For the molecule `CC1(C)Oc2ccc(S(=O)(=O)NC3CCCCC3)cc2[C@@H](/N=C(\NC#N)Nc2ccc(Cl)cc2)[C@@H]1O`, the Ratio was determined as 0.19.

Take `CC(C)(C)C(=O)c1ccc2c(c1)[C@@H](/N=C(\NC#N)Nc1ccc(Cl)cc1)[C@H](O)C(C)(C)O2`: the Ratio is 0.33.

As to `CCN(CC)S(=O)(=O)c1ccc2c(c1)[C@@H](/N=C(\NC#N)Nc1ccc(Cl)cc1)[C@H](O)C(C)(C)O2`, the Ratio stood at 0.27.

Regarding `CC1(C)Oc2ccc(C(=O)c3ccccc3)cc2[C@@H](/N=C(\NC#N)Nc2ccc(Cl)cc2)[C@@H]1O`, the Ratio is 0.13.

For `C[C@@H]1CCC[C@H](C)N1S(=O)(=O)c1ccc2c(c1)[C@@H](/N=C(\NC#N)Nc1ccc(Cl)cc1)[C@H](O)C(C)(C)O2`, the Ratio was determined as 0.68.

Regarding `CC1(C)Oc2ccc(Cc3ccccc3)cc2[C@@H](/N=C(\NC#N)Nc2ccc(Cl)cc2)[C@@H]1O`, the Ratio amounted to 1.1.

Regarding `CC1(C)Oc2ccc(S(=O)(=O)N3CCCCC3)cc2[C@@H](/N=C(\NC#N)Nc2ccc(Cl)cc2)[C@@H]1O`, the Ratio was found to be 0.14.

Regarding `CC1(C)Oc2ccc(S(=O)(=O)N3CCOCC3)cc2[C@@H](/N=C(\NC#N)Nc2ccc(Cl)cc2)[C@@H]1O`, the Ratio is 0.32.

Consider `CC1(C)Oc2ccc(C#N)cc2[C@@H](/N=C(\NC#N)Nc2ccc(Cl)cc2)[C@@H]1O`, for which the Ratio was determined as 1.4.

On to `CC1CC(C)CN(S(=O)(=O)c2ccc3c(c2)[C@@H](/N=C(\NC#N)Nc2ccc(Cl)cc2)[C@H](O)C(C)(C)O3)C1` (some centres undefined), for which the Ratio was 0.007.

Another test is filed under the species Rattus norvegicus. Nature of the test: Antiischemic potency by measurement of increase in time to contracture in globally ischemic isolated perfused rat hearts. Format: functional. An outline of the steps: as §1
Molecule `CC1(C)Oc2ccc(S(=O)(=O)N3CCCC3)cc2[C@@H](/N=C(\NC#N)Nc2ccc(Cl)cc2)[C@@H]1O` returned a concentration for an effect of 25% (EC25) of 0.33 µM.
